Laboratory results as given in ChEMBL document CHEMBL1151473, “Posaconazole activity against Candida glabrata after exposure to caspofungin or amphotericin B” (2008).
In brackets after ≈: the same amount, converted by molar mass. Activity calls are given as the source filed them. The calls are words filed in the database; no cut-off is given here.

Key:
Nakaseomyces glabratus [1] = assay: Antifungal activity against Candida glabrata isolate 4205 after 48 hrs by broth microdilution method; format: functional; details: isolate 4205, 48 h
In short: (§1)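 CLSI broth microdilution with final drug concentrations […], incubated at 35°C and read spectrophotometrically at 490 nm at 24 and 48 h. MIC is the first concentration giving 50% turbidity reduction versus control, or 90% for amphotericin B. Run in quintuplicate.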

Nakaseomyces glabratus [2] = assay: Antifungal activity against Candida glabrata isolate 4370 after 48 hrs by broth microdilution method; format: functional; in short: as §1
Nakaseomyces glabratus [3] = assay: Antifungal activity against Candida glabrata isolate 4293 after 48 hrs by broth microdilution method; format: functional; in short: as §1
Candida parapsilosis = assay: Antifungal activity against Candida parapsilosis ATCC 22019 after 48 hrs by broth microdilution method; format: functional; details: Lodderomyces parapsilosis, ATCC 22019, 48 h; in short: as §1
Nakaseomyces glabratus [4] = assay: Antifungal activity against Candida glabrata isolate 4198 after 48 hrs by broth microdilution method; format: functional; in short: as §1
Nakaseomyces glabratus [5] = assay: Antifungal activity against Candida glabrata isolate 4293 at 15 ug/disk after 24 hrs by halo assay; format: functional; details: isolate 4293, 24 h, read-out: IZ
In short: (§2)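 Exposed or unexposed C. glabrata 4293 cells (1 x 10^6 CFU/ml) plated on Mueller-Hinton agar with methylene blue. 6-mm disks loaded with 20 µl posaconazole at 5 or 15 µg. Incubated at 35°C; inhibition zone diameters measured at 24 and 48 h; quintuplicate.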

Nakaseomyces glabratus [6] = assay: Antifungal activity against Candida glabrata isolate 4293 pretreated overnight with 0.125 times of amphotericin B MIC measured at 15 ug/disk after 24 hrs by halo assay; format: functional; details: read-out: IZ; in short: as §2
Nakaseomyces glabratus [7] = assay: Antifungal activity against Candida glabrata isolate 4293 assessed as viable yeast cells pretreated overnight with 0.25 ug/ml caspofungin measured at 0.5 ug/ml after 48 hrs; format: functional
Nakaseomyces glabratus [8] = assay: Antifungal activity against Candida glabrata isolate 4293 pretreated overnight with 0.5 times of amphotericin B MIC measured at 5 ug/disk after 24 hrs by halo assay; format: functional; details: read-out: IZ; in short: as §2
Nakaseomyces glabratus [9] = assay: Antifungal activity against Candida glabrata isolate 4205 pretreated overnight with 0.5 times of caspofungin MIC measured after 48 hrs by broth microdilution method; format: functional
Nakaseomyces glabratus [10] = assay: Antifungal activity against Candida glabrata isolate 4293 assessed as viable yeast cells pretreated overnight with 0.015 ug/ml caspofungin measured at 4 ug/ml measured after 48 hrs; format: functional
Nakaseomyces glabratus [11] = assay: Antifungal activity against Candida glabrata isolate 4293 pretreated overnight with 0.125 times of caspofungin MIC measured at 15 ug/disk after 24 hrs by halo assay; format: functional; details: read-out: IZ; in short: as §2
Nakaseomyces glabratus [12] = assay: Antifungal activity against Candida glabrata isolate 4293 assessed as viable yeast cells pretreated overnight with 0.25 ug/ml caspofungin measured at 4 ug/ml measured after 48 hrs; format: functional
Nakaseomyces glabratus [13] = assay: Antifungal activity against Candida glabrata isolate 4293 pretreated overnight with 0.5 times of caspofungin MIC measured at 15 ug/disk after 24 hrs by halo assay; format: functional; details: read-out: IZ; in short: as §2
Nakaseomyces glabratus [14] = assay: Antifungal activity against Candida glabrata isolate 4293 pretreated overnight with 0.125 times of amphotericin B MIC measured at 5 ug/disk after 24 hrs by halo assay; format: functional; details: read-out: IZ; in short: as §2
Nakaseomyces glabratus [15] = assay: Antifungal activity against Candida glabrata isolate 4293 pretreated overnight with 0.5 times of caspofungin MIC measured after 48 hrs by broth microdilution method; format: functional
Nakaseomyces glabratus [16] = assay: Antifungal activity against Candida glabrata isolate 4293 pretreated overnight with 0.125 times of caspofungin MIC measured at 5 ug/disk after 24 hrs by halo assay; format: functional; details: read-out: IZ; in short: as §2
Nakaseomyces glabratus [17] = assay: (§3) Antifungal activity against 1.04 x 10^8 CFU Candida glabrata isolate 4293 infected in CD1 mouse assessed as reduction in colony forming units treated with a therapeutic regimen of sterile saline solution from day 1 to day 2 followed by 30 mg/kg/day drug administration via oral gavage from day 3 to day 6 post viral challenge measured on day 7 postinfection relative to control; format: functional, organism-based
In short: (§4)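 CD1 male mice, 25 g, made neutropenic with intraperitoneal cyclophosphamide at 200 mg/kg/day on days −4, +1 and +4. Infected intravenously with C. glabrata 4293 in 0.2 ml. Therapy starts 24 h postchallenge: sterile saline placebo, then once-daily oral gavage in 0.2 ml. Kidney pairs homogenized and plated on Sabouraud dextrose agar for CFU; seven to eight animals per group; medians reported.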

Nakaseomyces glabratus [18] = assay: Antifungal activity against Candida glabrata isolate 4293 assessed as viable yeast cells pretreated overnight with 0.015 ug/ml caspofungin measured at 0.5 ug/ml after 48 hrs; format: functional
Nakaseomyces glabratus [19] = assay: Antifungal activity against Candida glabrata isolate 4293 pretreated overnight with 0.5 times of amphotericin B MIC measured after 48 hrs by broth microdilution method; format: functional
Nakaseomyces glabratus [20] = assay: as §3, with “2.44” for “1.04”, “15” for “30”; format: functional, organism-based; in short: as §4
Nakaseomyces glabratus [21] = assay: Antifungal activity against Candida glabrata isolate 4370 pretreated overnight with 0.5 times of caspofungin MIC measured after 48 hrs by broth microdilution method; format: functional
Nakaseomyces glabratus [22] = assay: Antifungal activity against Candida glabrata isolate 4293 pretreated overnight with 0.5 times of caspofungin MIC measured at 5 ug/disk after 24 hrs by halo assay; format: functional; details: read-out: IZ; in short: as §2
Nakaseomyces glabratus [23] = assay: Antifungal activity against Candida glabrata isolate 4370 pretreated overnight with 0.5 times of amphotericin B MIC measured after 48 hrs by broth microdilution method; format: functional
Nakaseomyces glabratus [24] = assay: Antifungal activity against Candida glabrata isolate 4293 pretreated overnight with 0.5 times of amphotericin B MIC measured at 15 ug/disk after 24 hrs by halo assay; format: functional; details: read-out: IZ; in short: as §2
Nakaseomyces glabratus [25] = assay: Antifungal activity against Candida glabrata isolate 4205 pretreated overnight with 0.5 times of amphotericin B MIC measured after 48 hrs by broth microdilution method; format: functional
Nakaseomyces glabratus [26] = assay: Antifungal activity against Candida glabrata isolate 4198 pretreated overnight with 0.5 times of amphotericin B MIC measured after 48 hrs by broth microdilution method; format: functional
Nakaseomyces glabratus [27] = assay: Antifungal activity against Candida glabrata isolate 4198 pretreated overnight with 0.5 times of caspofungin MIC measured after 48 hrs by broth microdilution method; format: functional
Nakaseomyces glabratus [28] = assay: Antifungal activity against Candida glabrata isolate 4293 at 5 ug/disk after 24 hrs by halo assay; format: functional; details: isolate 4293, 24 h, read-out: IZ; in short: as §2

OC(Cn1cncn1)(Cn1cncn1)c1ccc(F)cc1F [FLUCONAZOLE]
MIC (Nakaseomyces glabratus [1]): 1 µg/mL (≈ 3.27 µM)
MIC (Nakaseomyces glabratus [2]): 16 µg/mL (≈ 52.2 µM)
MIC (Nakaseomyces glabratus [3]): 32 µg/mL (≈ 104 µM)
MIC (Candida parapsilosis): 4 µg/mL (≈ 13.1 µM)
MIC (Nakaseomyces glabratus [4]): > 64 µg/mL

CC[C@@H]([C@H](C)O)n1ncn(-c2ccc(N3CCN(c4ccc(OC[C@@H]5CO[C@@](Cn6cncn6)(c6ccc(F)cc6F)C5)cc4)CC3)cc2)c1=O [POSACONAZOLE]
zone of inhibition at 15 µg/disc (Nakaseomyces glabratus [5]): 30 mm
zone of inhibition at 15 µg/disc (Nakaseomyces glabratus [6]): 30 mm
MIC (Nakaseomyces glabratus [1]): ≤ 0.03 µg/mL
Activity (Nakaseomyces glabratus [7]): 6.2%
zone of inhibition at 5 µg/disc (Nakaseomyces glabratus [8]): 28.4 mm
MIC (Nakaseomyces glabratus [9]): 0.06 µg/mL (≈ 0.0856 µM)
Activity (Nakaseomyces glabratus [10]): 0.01%
MIC (Nakaseomyces glabratus [2]): 0.06 µg/mL (≈ 0.0856 µM)
zone of inhibition at 15 µg/disc (Nakaseomyces glabratus [11]): 29.6 mm
Activity (Nakaseomyces glabratus [12]): 0.01%
zone of inhibition at 15 µg/disc (Nakaseomyces glabratus [13]): 29 mm
zone of inhibition at 5 µg/disc (Nakaseomyces glabratus [14]): 27 mm
MIC (Nakaseomyces glabratus [15]): 0.125 µg/mL (≈ 0.178 µM)
zone of inhibition at 5 µg/disc (Nakaseomyces glabratus [16]): 28 mm
Activity (Nakaseomyces glabratus [17]): Active
MIC (Nakaseomyces glabratus [3]): 0.25 µg/mL (≈ 0.357 µM)
MIC (Candida parapsilosis): ≤ 0.03 µg/mL
MIC (Nakaseomyces glabratus [4]): 0.5 µg/mL (≈ 0.713 µM)
Activity (Nakaseomyces glabratus [18]): 6.2%
MIC (Nakaseomyces glabratus [19]): 0.25 µg/mL (≈ 0.357 µM)
Activity (Nakaseomyces glabratus [20]): Active
MIC (Nakaseomyces glabratus [21]): 0.125 µg/mL (≈ 0.178 µM)
zone of inhibition at 5 µg/disc (Nakaseomyces glabratus [22]): 26.8 mm
MIC (Nakaseomyces glabratus [23]): 0.06 µg/mL (≈ 0.0856 µM)
zone of inhibition at 15 µg/disc (Nakaseomyces glabratus [24]): 29.8 mm
MIC (Nakaseomyces glabratus [25]): ≤ 0.03 µg/mL
MIC (Nakaseomyces glabratus [26]): 0.5 µg/mL (≈ 0.713 µM)
MIC (Nakaseomyces glabratus [27]): 1 µg/mL (≈ 1.43 µM)
zone of inhibition at 5 µg/disc (Nakaseomyces glabratus [28]): 29 mm
